The source of these data is ChEMBL document CHEMBL3272265, “Interferon inducing activities of derivatives of 1,3-dimethyl-4-(3-dimethylaminopropylamino)-1H-pyrazolo(3,4-b)quinoline and related compounds” (J Med Chem, 1976).

The structures appear in SMILES notation. Activity calls are given as the source filed them. No cut-off for these calls is given here.

One data set has as its system Mus musculus. In words: Induction of interferon level in CD-1 mouse serum at 300 mg/kg, ip after 18 to 20 hrs by vesicular stomatitis virus plaque reduction assay. The class given is functional, organism-based. Set-up: dose 300 mg/kg.
Conditions: not given
The gist of the method:
(§1)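 Dosing was oral or ip in 15-g female CD-1 mice, at least three per dose level, with compound in sterile distilled water as a solution or suspension. Pooled sera were collected 18–20 hr after dosing. Interferon units/ml were quantified by a plaque reduction assay on mouse L cells with vesicular stomatitis virus challenge, run against an NIAID reference mouse interferon standard.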
In general terms: In a plaque reduction assay, fewer plaques than in the control indicate reduced infectivity or spread.
Consider `Cc1nn(-c2ccc(C(=O)O)cc2)c2nc3ccccc3c(NCCCN(C)C)c12`, for which the outcome was inactive. Regarding `Cc1nn(CC(=O)NCCCN(C)C)c2nc3ccccc3c(NCCCN(C)C)c12`, the result was inactive. Turning to `Cc1cc(NCCCNc2c3ccccc3nc3c2c(C)nn3C)n(C)n1`, the outcome was inactive.

In the case of `COC(=O)c1ccc2c(NCCCN(C)C)c3c(C)nn(C)c3nc2c1`, the result was inactive.

For `Cc1nn(C)c2nc3cccc(N)c3c(NCCCN(C)C)c12`, the outcome was inactive.

In the case of `Cc1nn(C)c2nc3ccccc3c(NCCCNC=O)c12`, the result was inactive. Turning to `CN(C)CCCNc1ccncc1`, the outcome was inactive. With `Cc1n[nH]c2nc3ccccc3c(NCCCN(C)C)c12`, the result was inactive.

In the case of `Cc1nn(C)c2nc3cc(C(=O)O)ccc3c(NCCCN(C)C)c12`, the result was inactive. In the case of `Cc1nn(C)c2nc3cc([N+](=O)[O-])ccc3c(NCCCN(C)C)c12`, the result was inactive.

`Cc1nn(C)c2nc3ccccc3c(NCc3ccccc3N(C)C)c12`: the outcome was inactive. Take `COC(=O)CCCNc1c2ccccc2nc2c1c(C)nn2C`: the result was inactive.

Regarding `Cc1cc(Nc2c3ccccc3nc3c2c(C)nn3C)n(C)n1`, the result was inactive. Consider `Cc1nn(-c2ccccc2)c2nc3ccccc3c(NCCCN(C)C)c12`, for which the outcome was inactive.

On to `Cc1nn(C)c2nc3ccccc3c(CCNCCCNCCCN(C)C)c12`, for which the result was inactive. On to `Cc1nn(CCO)c2nc3ccccc3c(NCCCN(C)C)c12`, for which the outcome was inactive. In the case of `CC(=O)Nc1ccc2nc3c(c(C)nn3C)c(NCCCN(C)C)c2c1`, the outcome was inactive. For the molecule `Cc1nn(C)c2nc3ccc(S(=O)(=O)NCCCN(C)C)cc3c(NCCCN(C)C)c12`, the result was inactive. In the case of `Cc1nn(C)c2nc3ccc(S(=O)(=O)O)cc3c(NCCCN(C)C)c12`, the outcome was inactive. In the case of `Cc1cc(Nc2ccccc2CNCCCN(C)C)n(C)n1`, the outcome was inactive.

As to `Cc1nn(C)c2nc3c(Cl)cccc3c(NCCCN(C)C)c12`, the result was inactive. Still for that read-out and setting: to `Cc1nn(C)c2nc3ccccc3c(NC34CC5CC(CC(C5)C3)C4)c12` belongs “inactive”; to `CNCc1c2ccccc2nc2c1c(C)nn2C`, “inactive”; to `Cc1nn(C)c2nc3ncncc3c(NCCCN(C)C)c12`, “inactive”. Regarding `Cc1nn(C)c2nc3ccccc3c(NCCCN(CCO)CCO)c12`, the result was inactive. Still for that read-out and setting: in the case of `Cc1nn(C)c2nc3ccc(S(N)(=O)=O)cc3c(NCCCN(C)C)c12` it was “inactive”; in that of `Cc1nn(C)c2nc3ccc(O)cc3c(NCCCN(C)C)c12`, “inactive”; in that of `Cc1cc(Nc2ccccc2C(=O)NCCCN(C)C)n(C)n1`, “inactive”. With `Cc1nn(C)c2nc3cc(O)ccc3c(NCCCN(C)C)c12`, the outcome was inactive. Turning to `CN(C)CCCNc1ccnc2ccccc12`, the result was inactive. Take `Cc1nn(C)c2nc3ccccc3c(NCCCC(=O)O)c12`: the outcome was inactive. Regarding `COc1ccc(-n2nc(C)c3c(NCCCN(C)C)c4ccccc4nc32)cc1`, the result was inactive. Take `Cc1nn(C)c2nc3cc(C(=O)NCCCN(C)C)ccc3c(NCCCN(C)C)c12`: the outcome was inactive. `Cc1nn(C)c2nc3ccccc3c(N3CCCCC3CCN(C)C)c12` (centres undefined): the outcome was inactive. On the same count and under the same terms, to `Cc1nn(C)c2nc3ccccc3c(S)c12` belongs “inactive”; to `Cc1nn(C)c2nc3ccc(N)cc3c(NCCCN(C)C)c12`, “inactive”. Same read-out and setting: in the case of `Cc1nn(CC(=O)O)c2nc3ccccc3c(NCCCN(C)C)c12` it was “inactive”.

Another data set has as its system Mus musculus. Kind of data set: Induction of interferon level >= 32 units/mL in po dosed CD-1 mouse serum after 18 to 20 hrs by vesicular stomatitis virus plaque reduction assay. The class given is functional. Conditions: CD-1, Serum, read-out: MED. In short, it runs like this:
(§2)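 Female CD-1 mice (15 g; at least three per dose) received compound dissolved or suspended in sterile distilled water, orally or ip. They were bled 18–20 hr later and sera pooled. Interferon was titrated by plaque reduction in mouse L cells challenged with vesicular stomatitis virus, with an NIAID reference mouse interferon standard. MED was the lowest dose giving ≥32 units/ml. Top doses were 400 mg/kg po and 300 mg/kg ip.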
In the case of `COc1ccc2c(NCCCN(C)C)c3c(C)nn(C)c3nc2c1.Cl`, the minimal effective dose was determined as 50 mg/kg.

Regarding `COc1cc(OC)c2c(NCCCN(C)C)c3c(C)nn(C)c3nc2c1.Cl`, the minimal effective dose was found to be 25 mg/kg. As for `CNCCCNc1c2ccccc2nc2c1c(C)nn2C.Cl`, the minimal effective dose stood at 200 mg/kg. `Cc1nn(C)c2nc3cc(F)ccc3c(NCCCN(C)C)c12.Cl`: the minimal effective dose is at least 100 mg/kg. Same read-out and setting: in the case of `Cc1nn(C)c2nc3ccccc3c(NCCCN3CCCC3)c12.Cl` it was 200 mg/kg; in that of `COc1cc2nc3c(c(C)nn3C)c(NCCCN(C)C)c2cc1OC.Cl`, 50 mg/kg; in that of `Cc1cc(C)c2nc3c(c(C)nn3C)c(NCCCN(C)C)c2c1.Cl`, 400 mg/kg.

For the molecule `Cc1nn(C)c2nc3c(ccc4ncccc43)c(NCCCN(C)C)c12.Cl`, the minimal effective dose was determined as 100 mg/kg. Still for that read-out and setting: to `Cc1nn(C)c2nc3ccccc3c(NCCCCCCN(C)C)c12.Cl` belongs 200 mg/kg.

As for `Cc1nn(C)c2nc3ccc(F)cc3c(NCCCN(C)C)c12.Cl`, the minimal effective dose was at least 400 mg/kg. On the same count and under the same terms, in the case of `Cc1nn(C)c2nc3ccccc3c(NCCN(C)C)c12.Cl` it was 400 mg/kg; in that of `CN(C)CCCNc1c2ccccc2nc2c1ccn2C`, 200 mg/kg; in that of `CN(C)CCCNc1c2ccccc2nc2c1cnn2C.Cl`, 200 mg/kg.

`Cc1nn(C)c2nc3ccccc3c(NCCCCN(C)C)c12.Cl`: the minimal effective dose turned out to be 200 mg/kg. For `CCN(CC)CC(O)CNc1c2ccccc2nc2c1c(C)nn2C.Cl` (centres undefined), the minimal effective dose was 400 mg/kg.

The test system of a further data set is Mus musculus. In words: Toxicity in CD-1 mouse at 300 mg/kg, ip. The class given is organism-based. Further details: dose 300 mg/kg, route intraperitoneal. Particulars: in vivo.
`Cc1nn(C)c2nc3ccccc3c(NCCCNC3CCCCC3)c12.Cl`: the Activity entry is listed as “Toxic”.

The next data set deals with Mus musculus. In words: Induction of interferon level in CD-1 mouse serum at 400 mg/kg, po after 18 to 20 hrs by vesicular stomatitis virus plaque reduction assay. The class given is functional, organism-based. Further details: dose 400 mg/kg.
Conditions: not given
The gist of the method:
as §1
As to `Cc1nn(C)c2nccc(NCCCN(C)C)c12`, the result was inactive. With `CCN(CC)CCCC(C)Nc1c2ccccc2nc2c1c(C)nn2C` (centres undefined), the result was inactive. In the case of `Cc1nn(C)c2nc3ccccc3c(SCc3ccccc3)c12`, the result was inactive. `Cc1nn(C)c2c1Cc1ccccc1N2`: the outcome was inactive. Still for that read-out and setting: to `Cc1nn(C)c2nc3c(cnn3C)c(NCCCN(C)C)c12` belongs “inactive”; to `CSCCCNc1c2ccccc2nc2c1c(C)nn2C`, “inactive”. On the same count and under the same terms, in the case of `Cc1nn(C)c2nc3c(cc12)CCCC3` it was “inactive”; in that of `Cc1nn(C)c2nc3cc(C(N)=O)ccc3c(NCCCN(C)C)c12`, “inactive”. For the molecule `Cc1nn(C)c2nc3ccccc3c(Cl)c12`, the result was inactive.

In the case of `Cc1cccc2c(NCCCN(C)C)c3ccccc3nc12`, the outcome was inactive. With `Cc1nn(C)c2ncc(C(=O)O)c(NCCCN(C)C)c12`, the outcome was inactive. In the case of `Cc1nn(C)c2nc3ccccc3c(NCCCCl)c12`, the result was inactive. As to `Cc1nn(C)c2nc3cc(N)ccc3c(NCCCN(C)C)c12`, the outcome was inactive. Turning to `Cc1nsc2nc3ccccc3c(NCCCN(C)C)c12`, the result was inactive.

Turning to `Cc1nn(C)c2nc3ccccc3c(NCCCO)c12`, the result was inactive. For the molecule `Cc1nn(C)c2nc3ccccc3cc12`, the result was inactive. For `Cc1nn(C)c2nc3ccccc3c(CCNCCCN(C)C)c12`, the outcome was inactive. Turning to `Cc1nn(C)c2nc3ccccc3c(NCCC[S+](C)[O-])c12` (centres undefined), the outcome was inactive. Turning to `Cc1nn(C)c2nc3ccccc3c(N)c12`, the outcome was inactive. Take `Cc1nn(C)c2nc3c(c(C)nn3C)c(NCCCN(C)C)c12`: the result was inactive. Turning to `Cc1nn(C)c2nc3cccc([N+](=O)[O-])c3c(NCCCN(C)C)c12`, the result was inactive. `Cc1nn(C)c2nc3cccc(NCCCN(C)C)c3cc12`: the outcome was inactive. Consider `CNc1c2ccccc2nc2c1c(C)nn2C`, for which the outcome was inactive. For the molecule `CC(=O)Nc1ccc2c(NCCCN(C)C)c3c(C)nn(C)c3nc2c1`, the outcome was inactive.

For a further data set, the system named is Mus musculus. In words: Induction of interferon level >= 32 units/mL in ip dosed CD-1 mouse serum after 18 to 20 hrs by vesicular stomatitis virus plaque reduction assay. The class given is functional. Particulars: CD-1, Serum, read-out: MED. In short, it runs like this:
as §2
As to `Cc1nn(C)c2nc3ccccc3c(NN3CCN(C)CC3)c12.Cl`, the minimal effective dose was found to be 300 mg/kg.

As for `COc1ccc2c(NCCCN(C)C)c3c(C)nn(C)c3nc2c1.Cl`, the minimal effective dose stood at 50 mg/kg.

With `COc1cc(OC)c2c(NCCCN(C)C)c3c(C)nn(C)c3nc2c1.Cl`, the minimal effective dose came to 25 mg/kg.

Take `CNCCCNc1c2ccccc2nc2c1c(C)nn2C.Cl`: the minimal effective dose turned out to be 150 mg/kg.

Turning to `Cc1nn(C)c2nc3ccccc3c(NCCCN3CCNCC3)c12.Cl`, the minimal effective dose came to 100 mg/kg. Consider `Cc1nn(C)c2nc3ncccc3c(NCCCN(C)C)c12.Cl`, for which the minimal effective dose is at least 300 mg/kg. As to `Cc1nn(C)c2nc3ccccc3c(CNCCCN(C)C)c12.Cl`, the minimal effective dose is at least 300 mg/kg.

With `COc1cc2nc3c(c(C)nn3C)c(NCCCN(C)C)c2cc1OC.Cl`, the minimal effective dose was determined as 50 mg/kg. For `Cc1nn(C)c2nc3c(ccc4ncccc43)c(NCCCN(C)C)c12.Cl`, the minimal effective dose was 100 mg/kg. For `Cc1nn(C)c2nc3cc4ccccc4cc3c(NCCCN(C)C)c12.Cl`, the minimal effective dose was 100 mg/kg. On the same count and under the same terms, in the case of `Cc1nn(C)c2nc3ccccc3c(NCCCCNc3c4ccccc4nc4c3c(C)nn4C)c12` it was at least 300 mg/kg; in that of `CCN1CCCC(Nc2c3ccccc3nc3c2c(C)nn3C)C1.Cl` (centres undefined), at least 300 mg/kg; in that of `Cc1nn(C)c2nc3ccccc3c(NCCCN)c12.Cl`, at least 300 mg/kg. Regarding `Cc1nn(C)c2nc3ccccc3c(NCCCN(C)CCCN(C)C)c12.Cl`, the minimal effective dose is above 300 mg/kg. Regarding `Cc1nn(C)c2nc3ccccc3c(NCCCNC(C)(C)C)c12.Cl`, the minimal effective dose was at least 300 mg/kg.

With `Cc1nn(C)c2nc3ccccc3c(NCCCNC(C)C)c12.Cl`, the minimal effective dose is at least 300 mg/kg. The same measure, in the same setting: in the case of `Cc1nn(C)c2nc3ccccc3c(NCCCN3CCN(C)CC3)c12.Cl` it was 300 mg/kg.
